This is a sample that favours compounds with a hit; in the whole collection about 2.1% have one here.
Tb hexokinase: blocks Trypanosoma brucei hexokinase 1 activity; recombinant TbHK1, G6PDH-coupled NADH A340; inhibition, % at 10 µM; 0.11% of 220,000 active; AID 1430;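 active = inhibition of 50% or more in the single-dose primary screen; inactive = inhibition below 50%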
p97 inhibitor: inhibitors of human p97 ATPase; P55072; recombinant p97 ATPase, Kinase-Glo ATP luminescence, 3 h; inhibition, % at 8 µM; 0.42% of 220,000 active; AID 1481; in the data active = inhibition above about 15%;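 note: 0% = DMSO vehicle and 100% = wells lacking enzyme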
Target sequence (P55072 whole entry, looked up): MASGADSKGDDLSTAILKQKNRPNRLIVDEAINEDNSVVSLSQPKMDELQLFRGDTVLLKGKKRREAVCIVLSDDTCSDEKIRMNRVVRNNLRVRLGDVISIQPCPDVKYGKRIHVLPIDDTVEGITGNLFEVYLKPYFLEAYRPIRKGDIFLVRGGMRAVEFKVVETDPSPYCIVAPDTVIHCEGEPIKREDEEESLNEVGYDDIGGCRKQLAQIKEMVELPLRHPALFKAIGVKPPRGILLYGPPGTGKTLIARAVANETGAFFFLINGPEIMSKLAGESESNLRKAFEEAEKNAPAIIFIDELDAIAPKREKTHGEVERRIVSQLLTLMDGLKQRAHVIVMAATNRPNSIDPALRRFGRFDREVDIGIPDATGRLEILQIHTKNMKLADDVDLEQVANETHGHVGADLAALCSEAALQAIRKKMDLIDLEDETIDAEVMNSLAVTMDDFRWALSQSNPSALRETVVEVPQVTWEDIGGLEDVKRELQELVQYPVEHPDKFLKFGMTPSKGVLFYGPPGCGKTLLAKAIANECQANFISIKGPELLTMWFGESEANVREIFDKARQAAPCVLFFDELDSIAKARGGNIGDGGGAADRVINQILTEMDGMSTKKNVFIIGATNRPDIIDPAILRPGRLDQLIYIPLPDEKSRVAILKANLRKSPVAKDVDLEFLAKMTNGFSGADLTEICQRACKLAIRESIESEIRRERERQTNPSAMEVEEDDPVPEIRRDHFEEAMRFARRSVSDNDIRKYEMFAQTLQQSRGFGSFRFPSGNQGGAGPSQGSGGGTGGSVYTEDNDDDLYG
Runt-CBFb FRET: inhibitors of human RUNX1 Runt domain binding to CBFb. Q01196+Q13951. Cerulean-Runt/Venus-CBFb FRET ratio 530/480, 1 h. inhibition, % at 20 µM. 0.46% of 220,000 active;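 active = inhibition over about 50% at 20 µM in the single-dose screen, limit read from the data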;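 note: 0% = DMSO wells and 100% = excess unlabeled CBFb competitor control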
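Doses: 20 µM compound in 1% DMSO | Material: Cerulean-labeled Runt domain protein | Amount: Each fluorescent fusion protein 100 nM | Schedule: Two 1 h room-temperature incubations shielded from light | Measured by: FRET fluorescence | Evaluation: Loss of energy transfer signal | Controls: Unlabeled CBFb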
RanGTP-Imp inh: inhibitors of RanGTP-importin-beta interaction, primary screen, biochemical, FRET, CFP-Ran, YFP-importin-beta, homogeneous | cell-free CFP-Ran/YFP-importin-beta FRET ratio | inhibition, % (concentration not given with the values) | 1.1% of 300,000 active;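 active = more than half of the replicate wells show a fall in the fluorescence ratio signal beyond about 16%, limit read from the data, passing the limit was not always enough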;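 note: 0% = DMSO wells and 100% = Ran loaded with GDP instead of GTP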
Hck Nef HTS: blocks Nef-activated human Hck kinase. P08631. Recombinant Hck-YEEI plus Nef, Z-Lyte FRET kinase assay. inhibition, % at 20 µM. 0.68% of 220,000 active. AID 463187;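 active = Hck-Nef kinase inhibition above about 50%, limit read from the data; inactive = inhibition below that limit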;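 note: 0% = DMSO with Hck plus Nef and 100% = Hck alone without Nef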
Runt-SMMHC FRET: blocks binding of human RUNX1 Runt domain to CBFb-SMMHC; Cerulean-Runt/Venus-CBFb-SMMHC FRET ratio 530/480, 1 h; inhibition, % at 20 µM; 0.74% of 220,000 active; Q01196+Q13951;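 active = mean inhibition across duplicate retests at 20 µM reaching about 50%, limit read from the data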;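 note: 0% = DMSO wells and 100% = wells with excess untagged CBFb-SMMHC; inhibitors lower the FRET ratio by blocking Runt binding to CBFb-SMMHC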
* marks the source's active call; other numbers are inactive results; ? = inconclusive; nt = not tested or not shown.

SMILES	Tb hexokinase	p97 inhibitor	Runt-CBFb FRET	RanGTP-Imp inh	Hck Nef HTS	Runt-SMMHC FRET
CCOC(=O)c1sc(N/N=C/c2ccccc2)nc1C	-10.8	-1.2	33.2	8.5	12.3	11.6
COCCNc1oc(/C=C/c2ccccc2)nc1C#N	-56.6	2.2	9.5	1.5	67.0*	32.8
CCN1CCc2c(C#N)c(N3CCOCC3)nc(NCCO)c2C1	-14.3	3.1	33.1	54.3*	1.5	62.5*
Cc1cccn2c(=O)c3cc(C(=O)NCC4CCCO4)c(=N)n(Cc4cccnc4)c3nc12 (configuration not stated)	-23.5	1.1	17.9	nt	118.5*	57.4*
NC(=O)c1sc2nc3c(c(-c4ccco4)c2c1N)CCC3	-9.0	14.4	15.7	2.0	-11.3	6.1
COc1ccc(CCn2c(=N)c(C(=O)NCc3ccco3)cc3c(=O)n4ccccc4nc32)cc1	3.4	2.4	87.4*	21.9*	11.8	0.7
Brc1cc2c(cc1-c1nc3ccccc3s1)OCO2	nt	nt	nt	0.5	nt	nt
O=C(O)COc1ccc2c(c1)O/C(=C\c1cccs1)C2=O	-43.6	2.0	17.6	14.4	13.9	55.9*
COc1ccc(CC(=O)NCCC(C)C)cc1S(=O)(=O)N1CCOCC1	1.6	4.0	-1.6	3.7	18.9	-2.2
NNc1ncnc2c1cnn2-c1ccccc1	17.5	-6.7	3.2	-1.8	2.7	-6.8
Cc1noc(C)c1C(=O)Nc1sc(C)c(-c2ccccc2)c1C#N	-22.2	0.3	13.9	109.7*	9.4	10.2
CN=c1scc(-c2ccccc2F)n1/N=C/c1ccc[nH]1	-13.2	-2.9	2.7	-0.5	27.8	-18.9
CCOC(=O)c1c(N)n(-c2ccc(N)cc2)c2nc3ccccc3nc12	-21.7	6.6	1.0	0.3	-5.1	5.9
COc1ccc(-n2ccnc(SCC(=O)NCc3ccccc3Cl)c2=O)cc1	nt	nt	nt	2.2	nt	nt
c1ccc2c(c1)ncc1cccn12	-3.2	10.5	-1.1	-0.7	2.0	5.1
O=C(Nc1nc2ccccc2s1)c1cc2c(s1)-c1ccccc1OC2	-18.5	2.0	18.8	36.8*	35.6	58.6*
Cn1cccc1/C=C1\SC(=O)N(CC(=O)Nc2ccc(Cl)cc2)C1=O	0.6	-2.0	-1.3	5.0	-0.5	-2.3
CCOC(=O)C1=C(CSc2nc(C)ccc2C#N)OC(N)=C(C#N)C1c1cccc(OC)c1OC (configuration not stated)	-6.1	-5.3	23.7	18.5*	-0.3	8.3
O=C(c1nc2ccccn2c1CN1CCCC(O)C1)N1CCN(C2CCCCC2)CC1 (configuration not stated)	nt	nt	nt	103.5*	nt	nt
CCC(=O)Nc1cccc(C2=NOC3(C2)C[C@@H](C(N)=O)N(C(=O)C(c2ccccc2)c2ccccc2)C3)c1 (some centres not stated)	-17.3	nt	-2.7	26.3*	24.7	-0.4
CCOC(=O)C(=O)Cc1nc2ccccc2s1	-17.4	5.9	0.8	51.8*	4.6	-0.7
Cc1ccc(S(=O)(=O)N(C)CC(=O)Oc2ccc(-c3nnco3)cc2)cc1	nt	nt	nt	0.4	nt	nt
O=C(CNC(=O)c1ccco1)NCC(=O)OCC(=O)c1ccc(Cl)c([N+](=O)[O-])c1	nt	nt	nt	-4.3	nt	nt
NC(=O)c1nsc(C(=O)N(Cc2ccccc2Cl)C(C(=O)NCC2CCCO2)c2ccc(O)cc2)c1N (configuration not stated)	nt	nt	nt	6.8	nt	nt
O=c1oc2cc(O)ccc2c2oc3cc(O)ccc3c12	-2.0	4.4	23.1	?	18.3	56.4*
SMILES	Tb hexokinase	p97 inhibitor	Runt-CBFb FRET	RanGTP-Imp inh	Hck Nef HTS	Runt-SMMHC FRET
O=c1[nH]c(N/N=C\c2ccc3c(c2)OCO3)nc2ccccc12	-37.4	2.2	36.6	16.0*	21.2	15.9
CCSc1ccc(-c2nn(-c3ccccc3)cc2/C=C(/C#N)C(=O)NCCCOC)cc1	-24.7	3.2	23.5	nt	0.0	59.5*
C=C(C)COc1ccc2c(C)c(CC(=O)OC)c(=O)oc2c1C	-22.2	-0.5	-1.2	nt	2.8	-8.0
CCOC(=O)/C(C#N)=C/c1c(N2CCN(C)CC2)nc2ccccn2c1=O	nt	nt	nt	100.8*	nt	nt
CCOC(=O)c1nn2c(C(F)(F)F)cc(-c3ccc(OC)cc3)nc2c1Br	nt	nt	nt	6.3	nt	nt
COC(=O)C1=CNC=C(C(=O)OC)C1c1ccccc1Cl	0.9	3.0	71.6*	nt	65.8*	146.0*
CC(C)c1cc(C(=O)O)c2cnn(C(C)C)c2n1	3.8	-1.9	-1.7	-2.0	14.6	-2.5
CN(C#N)c1nc(Cl)nc(Nc2cccc(Cl)c2)n1	-1.5	14.6*	3.5	-2.3	-0.4	3.6
Cc1ccc2cc(C#N)c(NCCCNC(=O)C3CCCO3)nc2c1 (configuration not stated)	-4.8	-2.7	13.5	5.8	20.8	42.6
COc1ccc(/C=N/NC(=O)c2ccccc2O)cc1Cn1cc([N+](=O)[O-])cn1	-13.0	9.5	2.7	4.8	26.7	-0.9

Screening data from PubChem.
